# From ChEMBL document CHEMBL3085698, “Bioactive lignans from the trunk of Abies holophylla” (J Nat Prod, 2013)
# Columns and labels:
# [1] = Cytotoxicity against LPS-stimulated mouse BV2 cells assessed as cell viability by MTT assay relative to control; assay type: cell-based; conditions: bv-2
# Method in brief: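 MTT viability read in the same BV-2 setup: cells at 3 × 10^4 cells/well in DMEM with 5% FBS, compound pretreatment for 30 min, then 100 ng/mL LPS stimulation for 24 h.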
# [2] = Antineuroinflammatory activity in mouse BV2 cells assessed as inhibition of LPS-induced NO production incubated 30 mins prior to LPS-challenge measured after 24 hrs by Griess assay; assay type: functional, cell-based; conditions: BV-2
# Method in brief: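 BV-2 microglia grown in DMEM with 5% FBS and 1% penicillin-streptomycin, plated at 3 × 10^4 cells/well and left 24 h. Compounds added 30 min before 100 ng/mL LPS for 24 h. Supernatant nitrite measured by Griess reagent (1% sulphanilamide, 0.1% naphthylethylenediamine in 5% phosphoric acid), read at 540 nm after 10 min against a sodium nitrite standard. L-NMMA as positive control. IC50 reported.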
# C6 = assay: Induction of NGF secretion in rat C6 cells at 10 uM after 24 hrs by ELISA relative to control; assay type: functional
# Method in brief: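 Rat C6 glioma cells kept in DMEM with 10% FBS and 1% penicillin-streptomycin under 5% CO2, seeded at 1 × 10^5 cells/well. After 24 h, medium switched to DMEM with 2% FBS containing compound for one day. NGF released into the supernatant quantified by ELISA; viability checked by MTT. 6-Shogaol as positive control.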
Structure (SMILES),Activity [1],IC50 [2] [µM],Activity (C6) [%]
COc1cc(CCCO)ccc1O[C@@H](CO)Cc1ccc(O[C@@H]2OC[C@@H](O)[C@H](O)[C@H]2O)c(OC)c1,Non-toxic,31,169
COc1cc(C[C@H]2[C@@H](OC)OC[C@@H]2[C@H](O)c2ccc(O)c(OC)c2)ccc1O,,,165
COc1cc([C@@H]2Oc3c(OC)cc(CCCO)cc3[C@H]2CO)ccc1O[C@@H]1O[C@@H](C)[C@H](O)[C@@H](OC)[C@H]1O,,,159
COc1cc(C[C@H]2[C@H](OC)OC[C@@H]2[C@H](O)c2ccc(O)c(OC)c2)ccc1O,Non-toxic,36.4,
COc1cc([C@@H]2Oc3c(O)cc(CCCO)cc3[C@H]2CO)ccc1O[C@@H]1O[C@@H](C)[C@H](O)[C@@H](OC)[C@H]1O (relative stereo),Non-toxic,32.9,
COc1cc([C@H]2c3cc(O)c(OC)cc3C[C@H]3C(=O)OC[C@H]23)ccc1O [ALPHA-CONIDENDRIN],Non-toxic,28.5,
CCCCC/C=C/C(=O)CCc1ccc(O)c(OC)c1 [SHOGAOL],,,129
